# MEKK2wt PB1 HTS: modulators of MEK5 binding to wildtype MEKK2, primary screen, biochemical, multiplex bead flow cytometry, Alexa488-MEK5. Mitogen-activated protein kinase kinase kinase 2 (Homo sapiens), Q9Y2U5. Alexa488-MEK5 binding to MEKK2 WT; actives lie on both sides. binding response (% of control), % at 10 µM. 290,000 tested, 1.1% active; in the data active = binding response below about 67% or above about 130%
# MEKK3 PB1 HTS: modulators of MEKK3-MEK5 PB1 binding, primary screen, biochemical, wildtype MEKK3, multiplex bead flow cytometry, Alexa488-MEK5 | binding response (% of control), % at 10 µM | bead-based flow cytometry, Alexa488-MEK5 binding to MEKK3; actives lie on both sides; 0 = blocked by unlabeled MEK5, 100 = vehicle | 290,000 tested, 1.4% active | Mitogen-activated protein kinase kinase kinase 3 (Homo sapiens), Q99759;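 active = binding response more than 3 SD above or below the average of its plate-row segment, actives on both sides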;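 also: Alexa488 bead fluorescence after subtracting the streptavidin-only scavenger bead signal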
# Target sequence (Q99759 whole entry, looked up): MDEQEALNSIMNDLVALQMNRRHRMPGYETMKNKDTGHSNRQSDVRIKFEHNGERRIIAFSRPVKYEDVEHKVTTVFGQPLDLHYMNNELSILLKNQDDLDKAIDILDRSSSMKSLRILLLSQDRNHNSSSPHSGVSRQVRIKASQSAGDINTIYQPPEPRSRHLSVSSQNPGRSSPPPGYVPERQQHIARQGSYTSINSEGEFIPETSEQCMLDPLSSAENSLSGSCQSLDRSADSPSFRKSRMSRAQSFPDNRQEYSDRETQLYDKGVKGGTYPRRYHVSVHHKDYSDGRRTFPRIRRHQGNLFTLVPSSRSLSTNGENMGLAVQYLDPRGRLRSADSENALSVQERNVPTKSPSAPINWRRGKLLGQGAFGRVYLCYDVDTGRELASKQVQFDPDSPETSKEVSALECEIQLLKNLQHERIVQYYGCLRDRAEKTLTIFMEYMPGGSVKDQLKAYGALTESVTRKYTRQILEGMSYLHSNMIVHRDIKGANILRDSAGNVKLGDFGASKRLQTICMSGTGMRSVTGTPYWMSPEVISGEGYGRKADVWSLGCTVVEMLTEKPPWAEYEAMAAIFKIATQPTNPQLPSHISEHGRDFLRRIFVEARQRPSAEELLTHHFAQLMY
# Arrestin-AP2 inh: inhibitors of beta-arrestin/AP2 binding, primary screen, biochemical, GPCR trafficking, flow cytometry. FITC-arrestin peptide / GST-AP2 beads; AP2 beta2 appendage carries R879A mutation. inhibition, % at 10 µM. 340,000 tested, 0.31% active. AID 504490, 2011;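 active = inhibition above a set limit, near 3 SD of compounds lacking own fluorescence, cut at about 54% in these data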
#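 System: GST-AP2 R879A glutathione beads; medium: PBS, Tween 20 0.05%, BSA 0.1%; reagent: fluorescein-tagged arrestin peptide at 50 nM final; schedule: pre-incubation 12 min, peptide binding 1 h, room temperature; detection: flow cytometry, FL1 (488/535 nm); read-out: inhibition as reduced fluorescein signal on beads, percent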
# MEKK2mut PB1 HTS: MEK5 binding signal on mutant MEKK2 PB1, primary screen, biochemical, multiplex bead flow cytometry, Alexa488-MEK5 | percent response, % at 10 µM | Alexa488-MEK5 binding to MEKK2 mutant | 290,000 tested, 0.35% active; in the data active = percent response above about 24%, passing the limit was not always enough
# MEKK2wt confirm: modulators of MEK5 binding to wildtype MEKK2, confirmation, biochemical, single concentration, multiplex bead flow cytometry; shares compounds with MEKK3 PB1 HTS; Alexa488-MEK5 binding to MEKK2 WT; actives lie on both sides; binding response (% of control), % at 10 µM; 5,900 tested, 2.4% active; in the data active = binding response below about 16% or above about 210%; inactive = in between
# MEKK2mut confirm: mutant MEKK2 PB1-MEK5 binding signal retest – biochemical, single concentration, multiplex bead flow cytometry, confirmation; percent response, % at 10 µM; shares compounds with MEKK3 PB1 HTS; 5,900 tested, 2% active; Alexa488-MEK5 binding to MEKK2 mutant; AID 1893, 2009; in the data active = percent response mostly above about 71%, no sharp cut-off; inactive = mostly below about 38%;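 also: higher means compound restores mutant binding toward wildtype level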
# MEKK3 confirm: MEKK3 wild-type PB1 binding to MEK5, inhibitors, confirmation, biochemical, bead multiplex flow cytometry, single concentration, wildtype | shares compounds with MEKK3 PB1 HTS | Alexa488-MEK5 binding to MEKK3; stronger effect = lower value | binding response (% of control), % at 10 µM | 5,900 tested, 1.8% active | AID 1894, 2009;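 active = binding response below 72% of control, or above a set upper limit, though filed actives all read lower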
# Hits are given with their value; . = inactive; / = not tested or not shown; + = active, no number; [ ] = dose if it differs, or a comment. Sampled rows, rich in hits. Any-hit rate of the full collection: about 2.3%.
SMILES,MEKK2wt PB1 HTS,MEKK3 PB1 HTS,Arrestin-AP2 inh,MEKK2mut PB1 HTS,MEKK2wt confirm,MEKK2mut confirm,MEKK3 confirm
COC(=O)C1(Cc2ccc3c(c2)CCC3)Cc2ccc3c(c2C1=O)CCC3 (stereo not given),/,/,.,/,/,/,/
COc1ccc(C)cc1NC(=O)c1ccccc1NS(=O)(=O)c1ccc(Cl)s1,.,.,.,.,/,/,/
CCOC(=O)c1cc(N)cc([N+](=O)[O-])c1,.,.,.,.,/,/,/
O=C(/N=C1/c2ccccc2CN1c1ccccc1)Nc1ccccc1,.,138,.,.,.,.,.
C/C(=N/NC(=O)c1ccncc1)c1cc2ccc(O)cc2oc1=O,156.0,.,.,.,.,.,.
CC1CN(C(=O)c2ccc(Oc3ccccc3)cc2)CC(C)O1 (stereo not given),.,70[inhibitor],.,.,.,.,.
Oc1ccccc1/C=N/Nc1cc(N2CCCC2)nc(N2CCCC2)n1,181,.,.,.,.,.,.
CN(C)c1ccc(/C=C/c2ccc3c4ccccc4ccc3[n+]2-c2ccccc2)cc1,41,18[inhibitor],.,.,.,.,.
CCN1CCN(c2cc(C)c3cc(NC(=S)N4CCN(c5ccccc5)CC4)ccc3n2)CC1,.,.,.,.,/,/,/
Oc1c(Cl)cc(Cl)cc1/C=C/c1ccc2cccc(O)c2n1,.,.,.,.,/,/,/
Cc1ccccc1-n1nc(C)c2cc(C(=O)N3CCOCC3)sc21,211.0,.,.,.,.,.,.
CCOC(=O)c1sc2cc([N+](=O)[O-])cc(SCC(C)C)c2c1N,16,.,.,28,.,.,.
Cc1ccc2nc(Cl)c(C3CC(c4ccco4)=NN3S(C)(=O)=O)cc2c1 (stereo not given),.,72[inhibitor],.,.,.,.,.
COc1cccc(N2C(=O)Nc3ccccc3C2(O)C(=O)NCc2ccc3c(c2)OCO3)c1 (stereo not given),.,123.0,.,.,.,.,.
CSc1ccc2c(c1)N(CCC1CCCCN1C)c1ccccc1S2 (stereo not given),176,.,.,.,.,.,.
N=c1oc2ccc3ccccc3c2cc1-c1nc(-c2ccccc2)cs1,.,146.0,.,.,.,.,.
N#Cc1cn(N2CCCCC2)c(=O)[nH]c1=O,.,.,.,.,/,/,/
CC1(C)CC(=O)C2=C(C1)OC(N)=C([N+](=O)[O-])C2c1ccc(F)cc1 (stereo not given),.,137.0,.,.,.,.,.
CN(C)CCCNc1cc(C(C)(C)C)nc2c(-c3ccc(Cl)cc3)cnn12,190.0,.,.,.,250.0,89.0,.
O=C(/C=C/c1ccco1)Nc1cccc2cccnc12,.,62[inhibitor],.,.,.,.,.
NC1=NC[C@H](Cc2ccccc2)N1CCCCC1CCCCC1,151,.,.,.,.,.,.
Cc1csc(-c2cnn(-c3ccccc3)c2NC(=O)c2ccccc2)n1,1.0[inhibitor],1.0[inhibitor],.,.,.,.,.
O=C(NCCNC(=O)c1cc(OCC(F)(F)F)ccc1OCC(F)(F)F)Nc1cccc(C(F)(F)F)c1,142,.,.,.,.,.,.
COc1cccc2cc(C(=O)N3CC(C)OC(C)C3)c(=O)oc12 (stereo not given),.,.,.,.,/,/,/
NC(=O)N/N=C/c1ccc(OCc2cccc(Cl)c2)cc1,.,.,.,.,/,/,/
SMILES,MEKK2wt PB1 HTS,MEKK3 PB1 HTS,Arrestin-AP2 inh,MEKK2mut PB1 HTS,MEKK2wt confirm,MEKK2mut confirm,MEKK3 confirm
CN(C)CCNc1ncnc2c1sc1nc(N3CCOCC3)c3c(c12)CC(C)(C)SC3,141,.,.,.,.,.,.
COc1ccccc1CNS(=O)(=O)c1cc(C(=O)N(C)Cc2cccnc2)c(Cl)cc1Cl,/,/,.,/,/,/,/
CN(C(=O)CSc1nccc(=O)[nH]1)C1CCCCC1,/,/,.,/,/,/,/
CN(C)CC/C=C1\c2ccccc2Sc2cc(F)c(Cl)cc21,/,/,.,/,/,/,/
CC(=O)N=c1c(C#N)cc2c(=O)n3ccccc3nc2n1Cc1ccccc1,.,135.0,.,.,.,.,.
O=c1[nH]c2cc3c(cc2cc1CN(Cc1ccc2c(c1)OCO2)Cc1nnnn1CC1CCCO1)OCO3 (stereo not given),.,.,.,.,/,/,/
CC1=CN(S(=O)(=O)c2ccc(C)cc2)C[C@@H]2c3ccccc3N(S(=O)(=O)c3ccc(C)cc3)[C@H]12,/,/,.,/,/,/,/
Cc1ccc(NC(=O)c2cncc(Br)c2)nc1,.,.,.,.,/,/,/
CCCCOc1ccc(C(=O)NCC(=O)NNC(=O)c2ccco2)cc1,/,/,.,/,/,/,/
CCCOc1ccc(C(=O)NCCC(=O)NCCCC(=O)O)cc1,.,130,.,.,.,.,.
CC(NC(=O)C(=O)N/N=C\c1cccc([N+](=O)[O-])c1)c1ccccc1 (stereo not given),.,.,.,.,/,/,/
CC(C)(C)c1cc(NCc2ccccn2)n2ncc(-c3ccc(Cl)cc3)c2n1,.,.,.,.,/,/,/
CC(NC(=O)COC(=O)c1nc(Cl)ccc1Cl)c1ccccc1 (stereo not given),/,/,.,/,/,/,/
CN(C)S(=O)(=O)c1cccc(NC(=O)COC(=O)CNC(=O)c2cccc([N+](=O)[O-])c2)c1,.,.,.,.,/,/,/
COc1cc(-c2csc(CCn3nc(C)cc3C)n2)cc(OC)c1OC,/,.,.,+,.,.,.
Cc1ccccc1N1CCN(C2CCCN(C(=O)CCN3CCCCC3=O)C2)CC1 (stereo not given),.,.,.,.,/,/,/
CCOC(=O)c1c(-c2ccccc2)oc2ccc(OC(C)C(=O)O)cc12 (stereo not given),.,.,.,.,/,/,/
Nc1nc(Nc2ccccc2)n[nH]1,.,74.0[inhibitor],.,.,.,.,.
COc1cc(C)ccc1OCCCOc1c(Cl)cccc1Cl,.,133,.,.,.,.,.
O=c1oc2ccccc2nc1/C=C(O)/C=C\c1ccccc1,61[inhibitor],82[inhibitor],.,.,.,.,.
C[C@H](CO)N1C[C@H](C)[C@@H](CN(C)C(=O)NC2CCCCC2)Oc2ccc(NC(=O)Nc3ccccc3)cc2C1=O,/,/,.,/,/,/,/
Cc1cc(NCCCN2CCOCC2)n2ncc(-c3ccc(Cl)cc3)c2n1,147.0,.,.,.,.,.,.

# Source: PubChem
